In publication PMC3673543 (Biochemistry, 2012):

T1: Tat49-57 peptide, fluorescein/TAMRA FRET probe (HIV-1, UniProt P04608 49-57, not fully specified)
T1 chain: RKKRRQRRR


Columns and labels:
HIV TAR RNA [1] = assay: UV thermal denaturation of HIV TAR RNA with ligand; type: binding, HIV-1; settings: 100 mM KCl; for ΔTm (at rdr = 1): pH 6.8, TAR RNA 1 μM/strand; for Tm: ligand/HIV TAR RNA complex, rdr = 1, 10 mM SC, 0.5 mM EDTA, pH 6.8, TAR RNA 1 μM/strand
HIV TAR RNA [2] = assay: Ethidium bromide displacement; type: binding, HIV-1; settings: read-out: IC50 (ethidium bromide displacement); 100 mM KCl, 10 mM SC, 0.5 mM EDTA, pH 6.8; HIV TAR RNA 50 nM/strand
Procedure, shortened: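 Ethidium bromide at 1.25 μM is excited at 545 nm, and emission is scanned from 560 to 607 nm before and after adding TAR RNA. Under these conditions, less than 20% of the ethidium bromide is bound. Fluorescence displacement titration with test compound follows in the same buffer.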

HIV TAR RNA [3] = assay: Ethidium bromide displacement titration with Scatchard analysis; type: binding, HIV-1; settings: 100 mM KCl, 10 mM SC, 0.5 mM EDTA, pH 6.8; TAR RNA 200 nM/strand; EtBr 5 μM
Procedure, shortened: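 Fluorescent intercalator displacement: test compound titrated into ethidium bromide (5 μM) plus HIV TAR RNA (200 nM/strand) in 10 mM SC, 0.5 mM EDTA, pH 6.8 with 100 mM KCl. Salt series run at 50, 100 and 150 mM KCl. Excitation 545 nm, emission 560–607 nm. Scatchard plot slope gives the association constant K. For the salt series, log K was plotted against log [KCl] and fitted linearly.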

MT-2 cells = assay: Toxicity against MT-2 cells; type: cell-based; settings: concentration where no more than 5% cell death
HIV = assay: Protection from HIV-induced cytopathic effect; type: cell-based; settings: for Maximum protection from HIV cytopathic effects: neutral red dye
Procedure, shortened: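 MT-2 cells, a line highly susceptible to HIV and fully lysed by it, were used in triplicate wells. Finter's neutral red, a vital dye, served as read-out of inhibition of HIV-induced cytopathic effect, with water as control. Maximum percent protection was recorded together with the compound concentration at which it was reached.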

tetraloop TAR RNA Mutant = assay: FID titration with Scatchard analysis on mutant TAR; type: binding, HIV-1; settings: mutant tetraloop TAR 200 nM/strand; 100 mM KCl, pH 6.8; EtBr 5 μM
Procedure, shortened: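 Tetraloop TAR RNA–ethidium bromide complex in 100 mM KCl, 10 mM SC, 0.5 mM EDTA, pH 6.8, titrated with increasing test compound. The fall in fluorescence at 610 nm was followed. Normalized intensity was plotted against compound concentration, then transformed by Scatchard analysis to derive the binding constant.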

HIVNL4-3 = assay: Reverse transcriptase release into culture supernatant of MT-2 cells; type: cell-based, HIV
Procedure, shortened: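 MT-2 cells (500,000/well) were preincubated 1 h at 37 °C with test compound at a non-toxic concentration (≤5% cell death), then infected with H9-grown HIV NL4-3 (100,000 cpm RT activity per well, MOI <1). Virus control was infected cells plus water. Supernatants from days 2, 4 and 6 were PEG-precipitated and lysed. RT was measured as 3H-dTTP incorporation (poly rA-oligo dT, 1 h, 37 °C), as cpm/ml. Three separate experiments, each in triplicate.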

TAR = settings: aminoglycosides targeted towards TAR binding; cited from earlier work
[4] = target: T1, Tat49-57 peptide, fluorescein/TAMRA …; assay: fluorescence intensity

| Molecule | ΔTm (at rdr = 1) (HIV TAR RNA [1]) [°C] | Tm (HIV TAR RNA [1]) [°C] | IC50 (HIV TAR RNA [2]) [nM] | K (binding constant from Scatchard analysis of FID) (HIV TAR RNA [3]) [M⁻¹] | 5% Toxicity (CT5) (MT-2 cells) [µM] | concentration at which maximum protection was achieved (HIV; MT-2 cells, HIV cytopathic effect) [µM] | Maximum protection from HIV cytopathic effects (HIV; MT-2 cells) [%] | Ka (Scatchard analysis of FID titration) (tetraloop TAR RNA Mutant) | anti-HIV activity in the 96-well plate screening assay (HIV; HIV-induced cytopathic effect) | protection / suppression of RT release (HIVNL4-3; day 2 post inoculation, vs virus control) | protection / suppression of RT release (HIVNL4-3; day 4, vs virus control) | protection / suppression of RT release (HIVNL4-3; day 6, vs virus control) | ΔTm (at rdr = 1) (HIV TAR RNA [1]; listed as neomycin) | inhibitory effect (TAR) | apparent K (half saturation) [4] [nM] |
| --- | --- | --- | --- | --- | --- | --- | --- | --- | --- | --- | --- | --- | --- | --- | --- |
| NC[C@@H]1O[C@H](O[C@H]2[C@@H](O)[C@H](O[C@@H]3[C@@H](O)[C@H](N)C[C@H](N)[C@H]3O[C@H]3O[C@H](CN)[C@@H](O)[C@H](O)[C@H]3N)O[C@@H]2Cn2cc(COCc3cn(C[C@H]4O[C@@H](O[C@@H]5[C@@H](O)[C@H](N)C[C@H](N)[C@H]5O[C@H]5O[C@H](CN)[C@@H](O)[C@H](O)[C@H]5N)[C@H](O)[C@@H]4O[C@H]4O[C@@H](CN)[C@@H](O)[C@H](O)[C@H]4N)nn3)nn2)[C@H](N)[C@@H](O)[C@@H]1O [DPA51] | 10.2 | 79.1 | 56 | 1.17e+08 | – | – | – | – | – | – | – | – | – | – | – |
| NC[C@@H]1O[C@H](O[C@H]2[C@@H](O)[C@H](O[C@@H]3[C@@H](O)[C@H](N)C[C@H](N)[C@H]3O[C@H]3O[C@H](CN)[C@@H](O)[C@H](O)[C@H]3N)O[C@@H]2Cn2cc(CCCCc3cn(C[C@H]4O[C@@H](O[C@@H]5[C@@H](O)[C@H](N)C[C@H](N)[C@H]5O[C@H]5O[C@H](CN)[C@@H](O)[C@H](O)[C@H]5N)[C@H](O)[C@@H]4O[C@H]4O[C@@H](CN)[C@@H](O)[C@H](O)[C@H]4N)nn3)nn2)[C@H](N)[C@@H](O)[C@@H]1O [DPA54] | 8.2 | 77.1 | 81 | 2.61e+07 | 69 | 17 | 31 | – | – | – | – | – | – | – | – |
| NC[C@@H]1O[C@H](O[C@H]2[C@@H](O)[C@H](O[C@@H]3[C@@H](O)[C@H](N)C[C@H](N)[C@H]3O[C@H]3O[C@H](CN)[C@@H](O)[C@H](O)[C@H]3N)O[C@@H]2Cn2cc(-c3cccc(-c4cn(C[C@H]5O[C@@H](O[C@@H]6[C@@H](O)[C@H](N)C[C@H](N)[C@H]6O[C@H]6O[C@H](CN)[C@@H](O)[C@H](O)[C@H]6N)[C@H](O)[C@@H]5O[C@H]5O[C@@H](CN)[C@@H](O)[C@H](O)[C@H]5N)nn4)c3)nn2)[C@H](N)[C@@H](O)[C@@H]1O [DPA65] | 9.3 | 78.2 | 36 | 1.39e+08 | – | – | – | ~ 10^7 M^−1 | inactive to weakly active | 40-67% | 68-73% | 24-27% | – | – | – |
| NC[C@@H]1O[C@H](O[C@H]2[C@@H](O)[C@H](O[C@@H]3[C@@H](O)[C@H](N)C[C@H](N)[C@H]3O[C@H]3O[C@H](CN)[C@@H](O)[C@H](O)[C@H]3N)O[C@@H]2CO)[C@H](N)[C@@H](O)[C@@H]1O [Neomycin, Neomycin B tri-sulfate, reference compound] | 0.2 | 69.1 | 417 | – | – | – | 9 | – | – | – | – | – | no thermal stabilization | less than 1 μM | – |
| GGCAGAUCUGAGCCUGGGAGCUCUCUGCC (structured_RNA) [HIV-1 TAR RNA] | – | – | – | – | – | – | – | – | – | – | – | – | – | – | 86 ± 9 |
